The values below come from PubChem BioAssay.

Each structure is given as a SMILES string. Active and inactive are the calls of the source.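 How the source made its calls, unless noted: active means viability loss from added drug above about 55%, and viability with drug at most 40%, in both replicates (limit read from the data, passing the limit was not always enough); inconclusive means both conditions met in only one replicate; inactive means neither replicate meets both conditions.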

Test [1] concerns the target Pantothenate synthetase (Mycobacterium tuberculosis (strain ATCC 25618 / H37Rv)) (UniProt P9WIL5). Kind of test: Coupled enzyme confirmation of inhibitors against recombinant Mtb PanC (AID 375; call rule not given here;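 further: 0% = full reaction with vehicle and 100% = no enzyme background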). As to conditions: coupled enzyme assay; at 10 µM, stronger effect = higher value.
A short description of test [2]: reduced viability of SK-BR-3 breast cancer cells – cell-based, 24 h, human, pilot screen (AID 572;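 active means viability at or below 10% of carrier control in both of two separate runs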;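 further: compound exposure lasted between 18 and 24 h rather than exactly 24 h; 100% = carrier-treated control wells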). As to conditions: SK-BR-3 viability, CellTiter-Glo luminescence, at 10 µM, stronger effect = lower value. (In general: In ATP-based viability assays light output follows the ATP content of the culture.)
Test [3] can be described thus: HUVEC growth inhibition – cell-based, human, primary screen (AID 575;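 active means viability at or below 30% in both replicate assays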;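 further: 100% = median of untreated cell wells with 0.1% DMSO on each plate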). As to conditions: HUVEC proliferation, CellTiter-Glo luminescence, 72 h; at 10 µM; stronger effect = lower value. The gist of the method: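 Material: primary human umbilical vein endothelial cells / Schedule: 72 h exposure, 37 °C, 5% CO2, 30 min RT equilibration / Signal: ATP-based CellTiter-Glo luminescent read / Read-out basis: percent of median DMSO-control luminescence / Control set: 32 DMSO-only cell-control wells (high), 32 MePR drug-control wells (low) per plate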

Test [4] in a line: H69AR cell proliferation blockers – human, duplicate replicates, primary screen (AID 580;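 active means viability at or under a set limit in both replicates, limit being median viability minus 3 SD, cut at about 48% in these data, passing the limit was not always enough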;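 further: 100% = mean luminescence of untreated wells and 0% = no signal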). As to conditions: H69AR lung tumor cells viability, ATP luminescence, 72 h; at 10 µM; stronger effect = lower value.
Test [5] can be described thus: MRP1 drug-resistance reversers in H69AR cells – cell-based, doxorubicin co-treatment, pilot screen (AID 601). The following applies: CellTiter-Glo, 72 h, at 10 µM; for differential viability (reversal): stronger effect = higher value.
A short description of test [6]: yeast transport mutant growth inhibition pilot in 384-well plates, post-Golgi transport modulator project (AID 636; in the data active means inhibition above about 31%). The following applies: absorbance 615 nm, about 18 h, stronger effect = higher value.
A short description of test [7]: growth suppression of yeast trafficking mutant, preliminary HTS, modulators of trafficking downstream of Golgi apparatus project, 1536-format plate, OD 615 nm (AID 637; in the data active means inhibition above about 30%). The following applies: yeast transport mutant growth, absorbance 615 nm, 18 h; stronger effect = higher value.
Test [8] is described as follows: Her2 expression decrease, cell viability multiplex – SKBR3 breast tumor cells, AlphaScreen, ATP viability, primary screen (AID 461;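 active means Her2 level under about 52% in both replicate screens, with viability over 70% of control, limit read from the data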;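 on Her2 level: lower value means less Her2 protein in the cells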;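 on viability: percent of carrier control wells set as 100% viability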). As to conditions: SKBR3 Her2 protein level, 18-24 h, measured here: SKBR3 viability, ATP luminescence, at 10 µM.
For test [9], the target named is Receptor tyrosine-protein kinase erbB-2 (Homo sapiens) (UniProt P04626). The test is described as above. As to conditions: 18-24 h, at 10 µM, stronger effect = lower value.
Setting [10] is: H69AR cells + 2 uM doxorubicin, measured here: viability with 2 uM doxorubicin, stronger effect = lower value.
Setting [11] is: H69AR cells, compound alone cytotoxicity.

Pantothenate synthetase (Mycobacterium tuberculosis (strain ATCC 25618 / H37Rv)), sequence (P9WIL5 whole entry, looked up): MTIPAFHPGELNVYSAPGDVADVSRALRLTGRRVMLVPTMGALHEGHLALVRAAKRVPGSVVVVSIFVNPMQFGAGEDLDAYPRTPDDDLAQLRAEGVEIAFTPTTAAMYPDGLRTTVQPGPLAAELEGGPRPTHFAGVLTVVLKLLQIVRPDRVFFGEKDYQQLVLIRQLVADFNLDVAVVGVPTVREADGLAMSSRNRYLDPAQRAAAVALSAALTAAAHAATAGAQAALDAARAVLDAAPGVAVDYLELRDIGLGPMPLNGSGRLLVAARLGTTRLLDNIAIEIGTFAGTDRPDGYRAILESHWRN
Receptor tyrosine-protein kinase erbB-2 (Homo sapiens), sequence (P04626 whole entry, looked up): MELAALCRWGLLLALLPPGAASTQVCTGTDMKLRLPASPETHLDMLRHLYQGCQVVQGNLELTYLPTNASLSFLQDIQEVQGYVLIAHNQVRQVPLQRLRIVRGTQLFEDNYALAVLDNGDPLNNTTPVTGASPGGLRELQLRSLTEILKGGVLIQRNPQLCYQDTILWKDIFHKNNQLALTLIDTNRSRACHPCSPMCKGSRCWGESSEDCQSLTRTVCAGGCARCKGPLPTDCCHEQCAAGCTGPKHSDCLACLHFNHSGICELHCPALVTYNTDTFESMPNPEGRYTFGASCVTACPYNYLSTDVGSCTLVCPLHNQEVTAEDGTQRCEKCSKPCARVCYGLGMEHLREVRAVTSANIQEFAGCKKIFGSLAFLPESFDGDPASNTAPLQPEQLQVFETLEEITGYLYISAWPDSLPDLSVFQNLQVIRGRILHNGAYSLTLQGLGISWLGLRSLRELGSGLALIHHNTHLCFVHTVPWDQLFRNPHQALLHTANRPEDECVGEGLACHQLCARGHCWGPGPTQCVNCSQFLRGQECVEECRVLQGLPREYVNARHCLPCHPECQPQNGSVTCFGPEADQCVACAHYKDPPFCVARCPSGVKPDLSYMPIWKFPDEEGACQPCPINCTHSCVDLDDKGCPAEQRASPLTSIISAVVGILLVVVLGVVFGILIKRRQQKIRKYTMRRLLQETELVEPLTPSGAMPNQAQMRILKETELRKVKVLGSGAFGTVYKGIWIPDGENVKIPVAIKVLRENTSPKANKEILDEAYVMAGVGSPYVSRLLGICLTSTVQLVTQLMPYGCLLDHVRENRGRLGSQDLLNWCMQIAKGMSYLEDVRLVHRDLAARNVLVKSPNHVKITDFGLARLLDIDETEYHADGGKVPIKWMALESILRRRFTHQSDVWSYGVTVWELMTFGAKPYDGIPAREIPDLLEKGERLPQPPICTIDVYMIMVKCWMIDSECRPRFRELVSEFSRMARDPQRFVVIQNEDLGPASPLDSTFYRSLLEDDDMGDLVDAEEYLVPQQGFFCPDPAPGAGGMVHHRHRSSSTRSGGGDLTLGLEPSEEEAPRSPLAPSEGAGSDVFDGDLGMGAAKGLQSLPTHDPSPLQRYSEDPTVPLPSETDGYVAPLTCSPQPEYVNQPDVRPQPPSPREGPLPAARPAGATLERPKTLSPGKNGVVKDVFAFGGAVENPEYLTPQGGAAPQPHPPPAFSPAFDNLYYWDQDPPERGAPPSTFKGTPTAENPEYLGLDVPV

For `CCCCn1c(O)c(C(C)=NC(Cc2c[nH]c3ccccc23)C(=O)OC)c(=O)[nH]c1=O` (centres undefined), the inhibition (usually the drop in the measured response relative to a control, in per cent) in [1] is 1% (inactive); in [6], -4.93% (inactive); in test [7], -2.1% (inactive). For the same molecule, the viability – broadly, a read-out of living cells in per cent, often relative to untreated cells – in [2] was 91% (inactive); in [3], 84.5% (inactive); in test [4] it was 96.5% (inactive); in test [5] (setting [10]), 93.7%; in [5] (setting [11]) it was 96.5%. Further, in [5] (H69AR cells + 2 uM doxorubicin), the differential viability (reversal) was 2.8% (inactive).
Turning to `O=C(O)C1(c2ccc(Cl)cc2)CCC1`, the values for the inhibition in [1], in test [6] and in test [7] were 0% (inactive), -6.13% (inactive) and -3.02% (inactive), respectively. Further, the viability in [8] is 109%; in test [2], 109% (inactive); in test [3], 97.2% (inactive); in [4], 91.7% (inactive); in test [5] (setting [10]), 93.6%; in [5] (setting [11]), 91.7%. Besides, in test [9], the Her2 level was 91.5% (inactive). For the same molecule, the differential viability (reversal) in [5] (H69AR cells + 2 uM doxorubicin) is -1.85% (inactive).
Consider `COc1ccccc1N1CCN(Cc2c(F)cccc2F)CC1`, for which the inhibition in [1] was 1% (inactive); in test [6] it was -1.69% (inactive); in test [7], 0.98% (inactive). For the same molecule, the viability is 89% in test [8]; 89% (inactive) in [2]; 107% (inactive) in test [3]; 94.2% (inactive) in [4]; 96.8% in test [5] (setting [10]); 94.2% in test [5] (setting [11]). Moreover, the Her2 level in [9] was 88.5% (inactive). In [5] (H69AR cells + 2 uM doxorubicin), the differential viability (reversal) is -2.56% (inactive).
Regarding `CN(C)c1cc(N)c2c(n1)CCC2` (tested in a mixture with another compound), the figures for the inhibition in [1], in test [6] and in [7] were 0% (inactive), -4.49% (inactive) and -5.17% (inactive), respectively. In addition, the viability in test [8] is 113%; in test [2] it was 113% (inactive); in [3], 102% (inactive); in test [4], 86.1% (inactive); in [5] (setting [10]) it was 87.6%; in test [5] (setting [11]), 86.1%. In addition, in [9], the Her2 level was 134% (inactive). In addition, the differential viability (reversal) in [5] (H69AR cells + 2 uM doxorubicin) is -1.48% (inactive).
Regarding `CCOc1ccc(Br)c(C2(O)CC(C)N(C)CC2C)c1` (centres undefined), the inhibition was 1% (inactive) in [1], -6% (inactive) in test [6] and -1.48% (inactive) in test [7]. The viability in [8] is 80.5%; in test [2] it was 80.5% (inactive); in test [3] it was 68.2% (inactive); in test [4] it was 96.7% (inactive); in test [5] (setting [10]) it was 77.1%; in [5] (setting [11]) it was 96.7%. Moreover, the Her2 level in test [9] was 80.5% (inactive). The differential viability (reversal) in [5] (H69AR cells + 2 uM doxorubicin) was 19.5% (inactive).
In the case of `Cc1ccc(C)c(C2(O)CC(C)N(C)CC2C)c1` (centres undefined), the inhibition in test [1] is 0% (inactive); in [6] it was -1.32% (inactive); in [7], -2.7% (inactive). Also, the viability is 110% in test [8]; 110% (inactive) in test [2]; 94.9% (inactive) in test [3]; 102% (inactive) in [4]; 91.7% in test [5] (setting [10]); 102% in test [5] (setting [11]). Moreover, the Her2 level in [9] is 103% (inactive). The differential viability (reversal) in test [5] (H69AR cells + 2 uM doxorubicin) was 10.4% (inactive).
Regarding `C[C@H]1OC[C@@H](C[N+](C)(C)C)O1`, the inhibition in [1] was 0% (inactive); in [6], -1.43% (inactive); in [7] it was 4.67% (inactive). Also, the viability was 103% (inactive) in test [2]; 99.6% (inactive) in [3]; 106% (inactive) in test [4]; 98.6% in test [5] (setting [10]); 106% in test [5] (setting [11]). For the same molecule, the differential viability (reversal) in test [5] (H69AR cells + 2 uM doxorubicin) is 7.41% (inactive).
For the molecule `Clc1ccc(COC(Cn2ccnc2)c2ccc(Cl)cc2Cl)c(Cl)c1` (centres undefined), the inhibition in test [1] is 2% (inactive). Besides, the viability is 105% in [8]; 105% (inactive) in [2]; 9.27% (active) in [3]; 58.6% in [5] (setting [10]); 31% in [5] (setting [11]). Moreover, the Her2 level in test [9] is 20% (active). In addition, in [5] (H69AR cells + 2 uM doxorubicin), the differential viability (reversal) was -27.5% (inactive).
Regarding `CNP1(NC)=NC(C(F)(F)F)=NC(C(F)(F)F)=N1`, the inhibition was 3% (inactive) in test [1], -6.99% (inactive) in [6] and 4.36% (inactive) in [7]. The viability in test [2] was 95% (inactive); in [3] it was 124% (inactive); in test [4], 98.1% (inactive); in test [5] (setting [10]), 91.2%; in test [5] (setting [11]) it was 98.1%. Further, in [5] (H69AR cells + 2 uM doxorubicin), the differential viability (reversal) was 6.97% (inactive).
Turning to `CC12CCCCC1=[N+]([O-])CN2O` (centres undefined), the inhibition in test [1] was 5% (inactive); in test [6], -1.33% (inactive); in [7], 8.71% (inactive). In addition, the viability in [8] was 102%; in [2] it was 102% (inactive); in [3], 109% (inactive); in test [4] it was 105% (inactive); in test [5] (setting [10]), 89.4%; in test [5] (setting [11]), 105%. For the same molecule, the Her2 level in test [9] is 112% (inactive). For the same molecule, in [5] (H69AR cells + 2 uM doxorubicin), the differential viability (reversal) was 15.9% (inactive).
As for `CCN1CCN(C(=O)COc2cc(=O)n(CC)c3ccccc23)CC1`, the inhibition was 0% (inactive) in test [1], 0.38% (inactive) in test [6] and 0.67% (inactive) in [7]. In addition, the viability was 80.5% in [8]; 80.5% (inactive) in [2]; 89.2% (inactive) in test [3]; 90.3% (inactive) in test [4]; 67.6% in test [5] (setting [10]); 90.3% in test [5] (setting [11]). Further, the Her2 level in [9] was 104% (inactive). In [5] (H69AR cells + 2 uM doxorubicin), the differential viability (reversal) was 22.7% (inactive).
In the case of `CCOc1cc2[nH]c(=S)n(CCCC(=O)N3CCC4(CC3)OCCO4)c(=O)c2cc1OCC`, the inhibition was 0% (inactive) in test [1], -4.59% (inactive) in test [6] and -4.75% (inactive) in [7]. For the same molecule, the viability was 88.5% in test [8]; 88.5% (inactive) in test [2]; 78.2% (inactive) in [3]; 89.2% (inactive) in test [4]; 93.2% in test [5] (setting [10]); 89.2% in test [5] (setting [11]). In addition, the Her2 level in [9] is 85.5% (inactive). The differential viability (reversal) in test [5] (H69AR cells + 2 uM doxorubicin) is -4% (inactive).
Take `CCCCn1c(O)c(C=NC2CCCCC2N)c(=O)[nH]c1=O` (centres undefined): the inhibition in [1] was 0% (inactive); in [6], -2.6% (inactive); in test [7], 1.43% (inactive). For the same molecule, the viability in [8] was 128%; in test [2], 128% (inactive); in test [3], 92.6% (inactive); in test [4] it was 79.3% (inactive); in test [5] (setting [10]), 74.4%; in test [5] (setting [11]) it was 79.3%. In addition, the Her2 level in [9] was 96.5% (inactive). Moreover, in test [5] (H69AR cells + 2 uM doxorubicin), the differential viability (reversal) is 4.94% (inactive).
Take `O=C(c1ccc2nc(-c3ccco3)c(-c3ccco3)nc2c1)N1CCC2(CC1)OCCO2`: the inhibition is 0% (inactive) in test [1], -4.87% (inactive) in test [6] and 4.33% (inactive) in test [7]. Moreover, the viability in test [8] is 93%; in [2], 93% (inactive); in [3], 97.1% (inactive); in test [4] it was 90.5% (inactive); in test [5] (setting [10]), 82.7%; in test [5] (setting [11]) it was 90.5%. The Her2 level in test [9] was 106% (inactive). The differential viability (reversal) in test [5] (H69AR cells + 2 uM doxorubicin) was 7.87% (inactive).
Take `C#CCN(C)C(C)Cc1ccccc1` (centres undefined): the inhibition is 5% (inactive) in [1], -0.26% (inactive) in test [6] and 2.33% (inactive) in test [7]. The viability in test [2] was 115% (inactive); in test [3], 88.3% (inactive); in test [4], 99.3% (inactive); in [5] (setting [10]), 104%; in test [5] (setting [11]), 99.3%. Moreover, in [5] (H69AR cells + 2 uM doxorubicin), the differential viability (reversal) is -5.18% (inactive).
For the molecule `COc1ccc(CCNC(=O)c2c(N)n(CCN3CCOCC3)c3nc4ccccc4nc23)cc1`, the figures for the inhibition in test [1], in test [6] and in test [7] were 0% (inactive), 3.82% (inactive) and 1.82% (inactive), respectively. Also, the viability in test [8] is 104%; in test [2], 104% (inactive); in test [4] it was 19.3% (active); in [5] (setting [10]) it was 39.8%; in [5] (setting [11]), 19.3%. The Her2 level in test [9] is 87.5% (inactive). Also, in test [5] (H69AR cells + 2 uM doxorubicin), the differential viability (reversal) is -20.5% (inactive).
